Screens as filed in PubChem.
Only a selection was taken, and hits are over-represented in it overall.
HCT116 PTEN-null: growth suppressors of cells with PTEN tumor suppressor deletion; HCT116 PTEN-null viability, CellTiter-Glo, 60 h; hits give low values; viability, % at 10 µM; 140,000 compounds, 1.2% hits; AID 827;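 active means viability at or below a set limit, 4 SD under the median of all tested compounds, cut at about 3.7% in these data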;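 further: PTEN knockout HCT116 line with beta catenin targeted HCT116 as companion control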
Lung fibro prol: blocks proliferation of human lung fibroblasts; viability, % at 10 µM; LL 47 human lung fibroblast viability, ATP luminescence; hits give low values; 85,000 compounds, 1.1% hits;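 active means viability at or below 50% in the single dose screen; inactive means viability above 50%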;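 further: compound exposure lasted 72 h before the ATP readout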
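Test system: LL 47 human lung fibroblasts / Quantity: 1,150 cells in each well / Medium: IMEM growth medium with 15% fetal bovine serum / Incubation: 72 h compound exposure at 37 °C after overnight plating / Detection: CellTiter-Glo luminescence measuring cellular ATP / Read-out: % viability versus median cells-only luminescence / Benchmarks: cell-only wells, no compound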
HUVEC inhibit: inhibitors of human endothelial cell proliferation. HUVEC proliferation, CellTiter-Glo luminescence, 72 h; hits give low values. viability, % at 10 µM (by protocol). 86,000 compounds, 1.1% hits. AID 648;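 active means viability at or below 30%; inactive means viability above 30%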
bCat KO growth: beta-catenin-lacking colon tumor cell growth suppression. HCT116 beta-catenin knockout viability, CellTiter-Glo, 60 h; hits give low values. viability, % at 10 µM. 140,000 compounds, 1.5% hits;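 active means viability at or under a set limit, the compound median less 4 SD, cut at about 6% in these data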
H69AR inhibit: growth inhibitors of human H69AR lung tumor cells. AID 598. 85,000 compounds, 6% hits. H69AR lung tumor viability, ATP luminescence, 72 h; hits give low values. viability, % at 10 µM;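 active means viability at or below 40%; inactive means viability above 40%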;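 further: multidrug resistant small cell line overexpressing MRP-1 efflux transporter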
Each line names hits and unclear results; the compound was inactive in the other large screens.

Oc1ccc(CN2CCN(Cc3ccccc3)CC2)c2cccnc12	HCT116 PTEN-null 2.0, bCat KO growth 2.4, H69AR inhibit 2.0
COc1ccc(N(C(=O)c2cnccn2)C(C(=O)NC2CCCCC2)c2ccc(Cl)cc2)cc1 (stereo not drawn)	none (no result: HCT116 PTEN-null, bCat KO growth)
O=C(/C=C/c1ccc2c(c1)OCO2)NCCSCc1c(Cl)cccc1Cl	none (no result: Lung fibro prol, HUVEC inhibit, H69AR inhibit)
Cc1nn(C(C)C(=O)N2CCOCC2)c(C)c1[N+](=O)[O-] (stereo not drawn)	none (no result: Lung fibro prol, HUVEC inhibit, H69AR inhibit)
N#C/C(=C/c1ccc(N2CCCCCC2)o1)c1ccc(Cl)cc1	Lung fibro prol 48.4
O=C(CCCN1C(=O)c2ccccc2C1=O)NCCN1C(=O)S/C(=C\c2cccs2)C1=O	none (no result: Lung fibro prol, HUVEC inhibit, H69AR inhibit)
N#CC(C#N)C(c1ccsc1)c1c(-c2ccccc2)[nH][nH]c1=O (stereo not drawn)	none
COc1ccc(-c2nc(Cn3c(SCc4cccc(F)c4)nc4ccncc43)c(C)o2)cc1OC	none
CC1(C)Cc2c(C#N)c(OCC(=O)c3ccc(Cl)cc3)nc(-c3ccco3)c2CO1	Lung fibro prol 42
COc1ccc(-c2cc(-c3ccc(C)cc3)nc(SCc3nnc(-c4ccccc4)o3)c2C#N)cc1OC	HCT116 PTEN-null 1.3, bCat KO growth 1.5 (no result: Lung fibro prol, HUVEC inhibit, H69AR inhibit)
Cn1c(=O)c2cc(S(=O)(=O)N3CCN(c4cccc(C(F)(F)F)c4)CC3)ccc2n(C)c1=O	H69AR inhibit 25
c1ccc(-c2oc3ncnc(NCCCN4CCOCC4)c3c2-c2ccccc2)cc1	H69AR inhibit 3.1
O=C(Nc1cccc2c1[nH]c1ccccc12)C(F)(F)F	H69AR inhibit 11
CCOC(=O)COc1ccccc1/C=C\[N+](=O)[O-]	none (no result: Lung fibro prol, HUVEC inhibit, H69AR inhibit)
Nc1nc(Cl)nc2c1ncn2[C@@H]1O[C@H](CO)[C@@H](O)[C@H]1O	H69AR inhibit 18
COc1ccccc1NS(=O)(=O)c1cc(NC(=O)Nc2ccc(Cl)cc2Cl)ccc1N1CCCCC1	none (no result: Lung fibro prol, HUVEC inhibit, H69AR inhibit)
COc1ccc(-c2csc(N(CCCN(C)C)C(=O)c3cccs3)n2)cc1	H69AR inhibit 22
CSc1cc(-c2ccccc2)n(Cc2c(Cl)cccc2Cl)c(=O)c1C#N	Lung fibro prol 33, H69AR inhibit 12
CCOc1ccc(NC(=O)Nc2cc(OCC(F)(F)F)cc(OCC(F)(F)F)c2)cc1	none (no result: Lung fibro prol, HUVEC inhibit, H69AR inhibit)
O=S(=O)(Nc1cccc(-c2nc3cccnc3s2)c1)c1ccc2c(c1)OCCO2	none
Cc1cc(N2CCN(C(=O)c3ccco3)CC2)n2nc(C)c(-c3ccc(Cl)cc3)c2n1	H69AR inhibit 16 (no result: HCT116 PTEN-null, bCat KO growth)
Cc1ccc2c(c1)c(=O)c1c3n2CCN(C(=O)CCl)C3CC1 (stereo not drawn)	Lung fibro prol 2.0, HUVEC inhibit 8.9, H69AR inhibit 1.5
O=S(=O)(c1ccc(S(=O)(=O)N2CCCC3(CCCCC3)C2)cc1)N1CCCCC1	H69AR inhibit 35
Cn1c(C2CCCN2C(=O)OC(C)(C)C)n[nH]c1=S (stereo not drawn)	H69AR inhibit 1.8
c1ccc(-c2c(-c3ccccc3)n(Cc3ccco3)c3ncnc(NCCCn4ccnc4)c23)cc1	H69AR inhibit 9.1
Cc1ccc(NC(=O)COc2ccc(/C=C3/SC(=Nc4ccccc4)N(Cc4cccnc4)C3=O)cc2)cc1	HCT116 PTEN-null 2.2, bCat KO growth 2.7 (no result: Lung fibro prol, HUVEC inhibit, H69AR inhibit)
Cc1ccc2c(Cl)cc(Cl)c(OCC(=O)NC(=O)NCc3ccco3)c2n1	H69AR inhibit 30
COc1ccc(-c2cc(C#N)nc(Oc3ccc(Cl)cc3)n2)cc1	none (no result: Lung fibro prol, HUVEC inhibit, H69AR inhibit)
CCOc1ccc(NC(=O)c2cc3n(n2)C(C(F)(F)F)CC(c2ccco2)N3)cc1 (stereo not drawn)	Lung fibro prol 37.5
O=C(COC(=O)c1nc(-c2ccccc2)n(-c2cccc(C(F)(F)F)c2)n1)NCc1cccs1	none (no result: Lung fibro prol, HUVEC inhibit, H69AR inhibit)
N#Cc1c(NC(=O)CSc2nnc(-c3ccncc3)n2CC2CCCO2)sc2c1CCCC2 (stereo not drawn)	none (no result: H69AR inhibit)
Cc1cc(C)n(-c2nnc(C)n2/N=C/c2ccccc2F)n1	none
COC(=O)COc1ccc(S(=O)(=O)Nc2ccc3c(c2)OCCO3)cc1Cl	Lung fibro prol 24.4, HUVEC inhibit 28.5
CCOc1ccc(NC(=O)c2ccc(NC(=O)c3cn4c5c(c(N6CCN(C)CC6)c(F)cc5c3=O)OCC4C)cc2)cc1 (stereo not drawn)	HCT116 PTEN-null 2.2, bCat KO growth 2.3 (no result: Lung fibro prol, HUVEC inhibit, H69AR inhibit)
CCCCOCCCNS(=O)(=O)c1ccccc1	none
CCCCCn1c(CN2CCN(c3cc(Cl)ccc3C)CC2)nc2c1c(=O)[nH]c(=O)n2C	HUVEC inhibit 28, H69AR inhibit 3.5
CCOc1ccc2nc(NC(=O)CSC3=NCCS3)sc2c1	H69AR inhibit 1.1
O=C(COC(=O)c1ccc(CO)cc1)NCc1cccs1	none (no result: Lung fibro prol, HUVEC inhibit, H69AR inhibit)
N#Cc1c(N)oc(-c2ccco2)c1-c1ccco1	bCat KO growth 5.9
CCC(OCC(O)CN1CCN(CCN2C(=O)c3cccc4cccc(c34)C2=O)CC1)c1ccccc1 (stereo not drawn)	bCat KO growth 5.9 (no result: Lung fibro prol, HUVEC inhibit, H69AR inhibit)
CCc1ccccc1NC(=O)CSc1nc2n[nH]c(C)c2c(=N)n1-c1cccc(OC)c1	none
CCOc1cc(/C=N/NC(=O)CSc2nnc(C)s2)ccc1OCc1ccccc1Cl	none (no result: Lung fibro prol, HUVEC inhibit, H69AR inhibit)
Cc1ccccc1-c1nc(CN2CCC(C(=O)NCCCN3CC(C)CC(C)C3)CC2)c(C)o1 (stereo not drawn)	HUVEC inhibit 14
Cc1ccc(C(=O)Nc2ccc(Cl)cn2)cc1	H69AR inhibit 24.5
CC(=O)N1CCN(c2ccc(NC(=O)c3ccc(C(C)(C)C)cc3)cc2)CC1	bCat KO growth 5.9, H69AR inhibit 33.5
CCOC(=O)c1oc2ccc(Br)cc2c1NC(=O)CN1CCN(C)CC1	bCat KO growth 4.4
COc1cc(C(=O)CCN2CCC(c3ccccc3)C2)cc(OC)c1OC (stereo not drawn)	none (no result: Lung fibro prol, HUVEC inhibit, H69AR inhibit)
Cn1c(=O)c2c(SCc3c(F)cccc3Cl)nc(CC(C)(C)C)nc2n(C)c1=O	none
Nc1nnnn1/N=C/c1cccc(OCc2ccccc2Cl)c1	HUVEC inhibit 16.5
Cc1ccccc1OC1C(=O)N(Cc2ccc3c(c2)OCO3)C1c1sccc1C (stereo not drawn)	none (no result: Lung fibro prol, HUVEC inhibit, H69AR inhibit)
O=C(NCCCn1ccnc1)c1cc2nc(-c3ccc(Br)cc3)cc(C(F)(F)F)n2n1	H69AR inhibit 4.2
COC(=O)c1[nH]c2cc(OC)ccc2c1NC(=O)c1nonc1C	H69AR inhibit 29.8
COc1cccc(OC)c1C(=O)Oc1ccc2c(c1)O/C(=C\c1ccncc1)C2=O	none (no result: Lung fibro prol, HUVEC inhibit, H69AR inhibit)
Cc1nc(NCc2ccco2)c(C#N)c2c1COC(C)(C)C2	none
O=C(NCCc1c[nH]c2ccccc12)c1ccc(S(=O)(=O)NCc2ccco2)cc1	H69AR inhibit 39
CCOC(=O)C1=c2s/c(=C\c3cccnc3)c(=O)n2C(N)=C(C(=O)OC)C1c1cccnc1 (stereo not drawn)	none
CCOC(=O)C1C(=O)C=C(c2cccc(NS(C)(=O)=O)c2)CC1c1ccco1 (stereo not drawn)	H69AR inhibit 37
Cc1ccc(C(=O)NCCc2nnc(SCC(=O)Nc3nc(-c4ccccc4)cs3)n2C)cc1	HCT116 PTEN-null 0.8, bCat KO growth 1.0
Cc1ccc(S(=O)(=O)NCCCCCC(=O)Nc2cccc(C)c2)cc1	none (no result: Lung fibro prol, HUVEC inhibit, H69AR inhibit)
Cc1ccc(S(=O)(=O)CCC(=O)c2ccc(O)cc2O)cc1	H69AR inhibit 1.0
